The record followed here is ChEMBL document CHEMBL1158335, “Synthesis and evaluation of some new benzimidazole derivatives as potential antimicrobial agents” (2009).

Each structure is given as a SMILES string. ≈ marks a conversion by molar mass, not a printed value. Calls of active or inactive are those of the source. The calls are words filed in the database; no cut-off is given here.

Test [1] has as its system Bacillus subtilis. In words: Antibacterial activity against Bacillus subtilis MTCC 121 at 100 ug/ml after 24 hrs. Type of test: functional, organism-based. The procedure, abridged: (§1)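 Organisms grown overnight at 37 °C in buffered glucose broth. A loopful (5 mm diameter) was added to buffered glucose broth containing the test compound and incubated at 37 °C for 24 h. Growth was scored against the untreated control as total inhibition, poor, medium or confluent growth.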

The test system of test [2] is Bacillus subtilis. In words: Antibacterial activity against Bacillus subtilis MTCC 121 at 200 ug/ml after 24 hrs. Format: functional, organism-based. The method, boiled down:
as §1

Test [3] concerns Bacillus subtilis. In words: Antibacterial activity against Bacillus subtilis MTCC 121 at 500 ug/ml after 24 hrs. Type of test: functional, organism-based. The method, boiled down:
as §1

The subject of test [4] is Bacillus subtilis. The experiment in a line: Antibacterial activity against Bacillus subtilis MTCC 121 after 24 hrs. Format: functional.
Test [5] has as its system Escherichia coli. In words: Antibacterial activity against Escherichia coli ATCC 25922 at 1 ug/ml after 24 hrs. Format: functional, organism-based. The method, boiled down: as §1
Test [6] deals with Escherichia coli. The experiment in a line: Antibacterial activity against Escherichia coli ATCC 25922 at 10 ug/ml after 24 hrs. Format: functional, organism-based. The method, boiled down: as §1
Test [7] relates to Escherichia coli. In words: Antibacterial activity against Escherichia coli ATCC 25922 at 100 ug/ml after 24 hrs. Type of test: functional, organism-based. The procedure, abridged: as §1
Test [8] relates to Escherichia coli. The experiment in a line: Antibacterial activity against Escherichia coli ATCC 25922 at 200 ug/ml after 24 hrs. Format: functional, organism-based. The procedure, abridged: as §1
Test [9] relates to Escherichia coli. The experiment in a line: Antibacterial activity against Escherichia coli ATCC 25922 at 500 ug/ml after 24 hrs. Format: functional, organism-based. The method, boiled down: as §1
Test [10] relates to Escherichia coli. In words: Antibacterial activity against Escherichia coli ATCC 25922 after 24 hrs. Type of test: functional.
In the next test the test system is Candida albicans. In words: Antifungal activity against Candida albicans MTCC 1637 at 30 ug/ml by cup-plate agar diffusion method. Format: functional. To be noted: for zone of inhibition at 30 µg/mL: read-out: DIZ. The procedure, abridged:
(§2)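 Cup-plate agar diffusion assay against the fungal strains, with amphotericin B as the reference standard.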
In general terms: In agar diffusion tests the substance spreads into inoculated agar from a disc or well.

A further test concerns Aspergillus flavus. In words: Antifungal activity against Aspergillus flavus AIIMS isolate at 30 ug/ml by cup-plate agar diffusion method. Type of test: functional. To be noted: for zone of inhibition at 30 µg/mL: read-out: DIZ. The method, boiled down: as §2
A further test relates to Aspergillus niger. The experiment in a line: Antifungal activity against Aspergillus niger AIIMS isolate at 30 ug/ml by cup-plate agar diffusion method. Format: functional. The note with it: for zone of inhibition at 30 µg/mL: read-out: DIZ. The method, boiled down: as §2
The subject of test [11] is Bacillus subtilis. The experiment in a line: Antibacterial activity against Bacillus subtilis MTCC 121 at 1 ug/ml after 24 hrs. Type of test: functional, organism-based. The procedure, abridged:
as §1

Test [12] deals with Bacillus subtilis. The experiment in a line: Antibacterial activity against Bacillus subtilis MTCC 121 at 10 ug/ml after 24 hrs. Type of test: functional, organism-based. The procedure, abridged:
as §1

The MIC is the lowest concentration that inhibits growth of the organism. In the case of `Cc1nc2ccccc2n1Cc1nnc(N2C(=O)C(Cl)C2c2ccc(Cl)cc2)s1` (stereo not given), the inhibition result in the test on Bacillus subtilis [1], in the test on Bacillus subtilis [2], in the test with Escherichia coli [5], in the test on Escherichia coli [6], in the test with Escherichia coli [7] and in the test with Escherichia coli [8] was “inactive” each time. Moreover, the inhibition entry in the test with Escherichia coli [9], in the test with Bacillus subtilis [11] and in the test with Bacillus subtilis [12] was “inactive” each time. The result in the test on Bacillus subtilis [3] was inactive. In addition, the MIC entry in the test with Bacillus subtilis [4] and with Escherichia coli [10] was “inactive” each time. Moreover, the “diameter of the inhibition zone (DIZ)” value in the test with Candida albicans, with Aspergillus flavus and in the test on Aspergillus niger was “inactive” each time.

As to `Cc1nc2ccccc2n1Cc1nnc(/N=C/c2cccc(O)c2)s1`, the inhibition result in the test with Bacillus subtilis [1], in the test with Bacillus subtilis [2], in the test with Escherichia coli [5], in the test on Escherichia coli [6], with Escherichia coli [7] and with Escherichia coli [8] was “inactive” each time. For the same molecule, the inhibition entry in the test on Escherichia coli [9], with Bacillus subtilis [11] and in the test with Bacillus subtilis [12] was “inactive” each time. The result in the test on Bacillus subtilis [3] was inactive. The MIC entry in the test on Bacillus subtilis [4] and in the test on Escherichia coli [10] was “inactive” in each case. For the same molecule, the zone of inhibition at 30 µg/mL with Candida albicans was found to be 22 mm; in the test on Aspergillus flavus it was 10 mm; in the test on Aspergillus niger, 10 mm.

`CC1(C)S[C@@H]2[C@H](NC(=O)[C@H](N)c3ccccc3)C(=O)N2[C@H]1C(=O)O` [AMPICILLIN]: the inhibition entry in the test with Bacillus subtilis [1], with Bacillus subtilis [2], in the test on Bacillus subtilis [3], in the test on Escherichia coli [6], in the test on Escherichia coli [7] and in the test with Escherichia coli [8] was “Active” each time. The inhibition result with Escherichia coli [9] and with Bacillus subtilis [12] was “Active” each time. Also, the MIC with Bacillus subtilis [4] (MTCC 121, 24 h) stood at 10 µg/mL (≈ 28.6 µM); against Escherichia coli [10] (ATCC 25922, 24 h) it was 10 µg/mL (≈ 28.6 µM).

For the molecule `Cc1nc2ccccc2n1Cc1nnc(N2C(=O)C(Cl)C2c2ccccc2Cl)s1` (stereo not given), the inhibition entry with Bacillus subtilis [2], in the test with Bacillus subtilis [3], in the test with Escherichia coli [7], in the test on Escherichia coli [8] and in the test on Escherichia coli [9] was “Active” in each case. For the same molecule, the MIC in the test with Bacillus subtilis [4] (MTCC 121, 24 h) was 200 µg/mL (≈ 450 µM); in the test with Escherichia coli [10] (ATCC 25922, 24 h), 100 µg/mL (≈ 225 µM). Moreover, the inhibition result in the test with Escherichia coli [5], in the test on Bacillus subtilis [11] and in the test with Bacillus subtilis [12] was “inactive” in each case. Further, the “diameter of the inhibition zone (DIZ)” value in the test with Candida albicans, in the test with Aspergillus flavus and with Aspergillus niger was “inactive” throughout.

Take `Cc1nc2ccccc2n1Cc1nnc(/N=C/c2ccc(Br)cc2)s1`: the inhibition entry in the test with Bacillus subtilis [3] and with Escherichia coli [9] was “Active” in each case. The MIC with Bacillus subtilis [4] (MTCC 121, 24 h) amounted to 500 µg/mL (≈ 1210 µM); against Escherichia coli [10] (ATCC 25922, 24 h) it was 500 µg/mL (≈ 1210 µM). Also, the inhibition result in the test on Escherichia coli [5], in the test on Escherichia coli [6], in the test on Bacillus subtilis [11] and with Bacillus subtilis [12] was “inactive” throughout. Besides, the “diameter of the inhibition zone (DIZ)” value in the test on Candida albicans, in the test with Aspergillus flavus and in the test with Aspergillus niger was “inactive” throughout.

For the molecule `Cc1ccccc1C1C(Cl)C(=O)N1c1nnc(Cn2c(C)nc3ccccc32)s1` (stereo not given), the inhibition entry in the test on Bacillus subtilis [1], in the test with Bacillus subtilis [2], with Bacillus subtilis [3], in the test on Escherichia coli [7], with Escherichia coli [8] and in the test with Escherichia coli [9] was “Active” in each case. The MIC is 100 µg/mL (≈ 236 µM) with Bacillus subtilis [4] (MTCC 121, 24 h) and 100 µg/mL (≈ 236 µM) with Escherichia coli [10] (ATCC 25922, 24 h). Also, the inhibition entry in the test on Escherichia coli [5] and with Bacillus subtilis [11] was “inactive” throughout. In addition, the results for the zone of inhibition at 30 µg/mL in the test on Candida albicans, in the test on Aspergillus flavus and in the test on Aspergillus niger were 10 mm, below 10 mm and 16 mm, respectively.

Take `Cc1nc2ccccc2n1Cc1nnc(/N=C/c2ccccc2Cl)s1`: the inhibition entry with Bacillus subtilis [1], in the test with Bacillus subtilis [2], in the test on Bacillus subtilis [3], with Escherichia coli [7], with Escherichia coli [8] and in the test on Escherichia coli [9] was “Active” each time. Moreover, the MIC stood at 100 µg/mL (≈ 272 µM) with Bacillus subtilis [4] (MTCC 121, 24 h) and 100 µg/mL (≈ 272 µM) against Escherichia coli [10] (ATCC 25922, 24 h). Further, the inhibition result with Escherichia coli [5] and in the test with Bacillus subtilis [11] was “inactive” in each case. The “diameter of the inhibition zone (DIZ)” value with Candida albicans, with Aspergillus flavus and in the test on Aspergillus niger was “inactive” throughout.

For the molecule `Cc1nc2ccccc2n1Cc1nnc(/N=C/c2ccc(Cl)cc2)s1`, the inhibition entry in the test on Bacillus subtilis [1], with Bacillus subtilis [2], in the test on Escherichia coli [5], in the test on Escherichia coli [6], in the test on Escherichia coli [7] and in the test with Escherichia coli [8] was “inactive” throughout. For the same molecule, the inhibition entry in the test with Escherichia coli [9], in the test with Bacillus subtilis [11] and in the test with Bacillus subtilis [12] was “inactive” in each case. Moreover, the outcome in the test with Bacillus subtilis [3] was inactive. For the same molecule, the MIC result in the test on Bacillus subtilis [4] and in the test with Escherichia coli [10] was “inactive” in each case. The zone of inhibition at 30 µg/mL in the test on Candida albicans is 10 mm; with Aspergillus flavus it was below 10 mm; in the test with Aspergillus niger it was 10 mm.

Take `COc1ccccc1/C=N/c1nnc(Cn2c(C)nc3ccccc32)s1`: the inhibition result in the test on Bacillus subtilis [1], in the test on Bacillus subtilis [2], in the test on Escherichia coli [5], in the test with Escherichia coli [6], in the test with Escherichia coli [7] and with Escherichia coli [8] was “inactive” throughout. The inhibition entry in the test on Escherichia coli [9], with Bacillus subtilis [11] and with Bacillus subtilis [12] was “inactive” throughout. The outcome with Bacillus subtilis [3] was inactive. Further, the MIC entry in the test on Bacillus subtilis [4] and with Escherichia coli [10] was “inactive” throughout. Besides, the zone of inhibition at 30 µg/mL in the test on Candida albicans was determined as 10 mm; in the test with Aspergillus flavus it was 16 mm; with Aspergillus niger, 16 mm.

Regarding `COc1ccccc1C1C(Cl)C(=O)N1c1nnc(Cn2c(C)nc3ccccc32)s1` (stereo not given), the inhibition result in the test with Bacillus subtilis [1], in the test on Bacillus subtilis [2], in the test with Escherichia coli [5], in the test with Escherichia coli [6], in the test on Escherichia coli [7] and in the test with Escherichia coli [8] was “inactive” each time. Also, the inhibition result in the test on Escherichia coli [9], with Bacillus subtilis [11] and in the test on Bacillus subtilis [12] was “inactive” each time. In the test with Bacillus subtilis [3], the outcome was inactive. In addition, the MIC result in the test with Bacillus subtilis [4] and in the test with Escherichia coli [10] was “inactive” in each case. The zone of inhibition at 30 µg/mL with Candida albicans, in the test on Aspergillus flavus and in the test on Aspergillus niger was below 10 mm throughout.

As to `Cc1cccc(/C=N/c2nnc(Cn3c(C)nc4ccccc43)s2)c1`, the inhibition result in the test with Bacillus subtilis [1], in the test with Escherichia coli [5], with Escherichia coli [6], in the test on Escherichia coli [7], in the test on Escherichia coli [8] and in the test on Escherichia coli [9] was “inactive” throughout. For the same molecule, the inhibition result in the test with Bacillus subtilis [11] and with Bacillus subtilis [12] was “inactive” each time. Further, the outcome in the test with Bacillus subtilis [2], in the test with Bacillus subtilis [3] and in the test with Bacillus subtilis [4] was inactive. Also, the MIC result in the test on Escherichia coli [10] is “inactive”. Besides, the “diameter of the inhibition zone (DIZ)” value in the test with Candida albicans, with Aspergillus flavus and in the test on Aspergillus niger was “inactive” throughout.

Consider `Cc1nc2ccccc2n1Cc1nnc(N2C(=O)C(Cl)C2c2ccccc2)s1` (stereo not given), for which the inhibition entry in the test with Bacillus subtilis [2], in the test on Bacillus subtilis [3] and in the test on Escherichia coli [9] was “Active” throughout. In addition, the MIC stood at 200 µg/mL (≈ 488 µM) with Bacillus subtilis [4] (MTCC 121, 24 h) and 500 µg/mL (≈ 1220 µM) in the test on Escherichia coli [10] (ATCC 25922, 24 h). The inhibition result with Escherichia coli [5], with Escherichia coli [6], in the test with Bacillus subtilis [11] and in the test on Bacillus subtilis [12] was “inactive” each time. Besides, the zone of inhibition at 30 µg/mL in the test with Candida albicans worked out at 16 mm; in the test with Aspergillus flavus it was 16 mm; in the test with Aspergillus niger, 10 mm.

On to `Cc1ccccc1/C=N/c1nnc(Cn2c(C)nc3ccccc32)s1`, for which the inhibition entry with Bacillus subtilis [2], with Bacillus subtilis [3], with Escherichia coli [7], in the test with Escherichia coli [8] and with Escherichia coli [9] was “Active” throughout. The MIC came out at 200 µg/mL (≈ 576 µM) in the test on Bacillus subtilis [4] (MTCC 121, 24 h) and 100 µg/mL (≈ 288 µM) against Escherichia coli [10] (ATCC 25922, 24 h). For the same molecule, the inhibition result with Escherichia coli [5], in the test with Bacillus subtilis [11] and in the test with Bacillus subtilis [12] was “inactive” in each case. The results for the zone of inhibition at 30 µg/mL in the test on Candida albicans, with Aspergillus flavus and with Aspergillus niger were 10 mm, below 10 mm and 10 mm, respectively.
